Assay results as given in ChEMBL document CHEMBL6078712, “Triterpenoid phthalimides as selective anti-cancer agents targeting mitochondrial apoptosis” (Eur J Med Chem, 2025).
Activity calls are given as the source filed them. No cut-off for these calls is given here.

Assays:
CCRF-CEM [1] = assay: Cytotoxicity against human CCRF-CEM cells assessed as inhibition of cell growth incubated for 72 hrs by MTS assay; assay type: functional, cell-based
Outline: (§1)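 MTS assay on eight human cancer lines and two non-tumour fibroblast lines. IC50 is the concentration that inhibits cell growth by 50 %. SD typically up to 15 % of the mean.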

CEM-DNR = assay: Cytotoxicity against human CEM-DNR cells assessed as inhibition of cell growth incubated for 72 hrs by MTS assay; assay type: functional, cell-based; outline: as §1
HCT-116 = assay: Cytotoxicity against human HCT-116 cells assessed as inhibition of cell growth incubated for 72 hrs by MTS assay; assay type: functional, cell-based; conditions: HCT-116, 72 h; outline: as §1
HCT 116 TP53(-/-) = assay: Cytotoxicity against human HCT116-p53-null cells assessed as inhibition of cell growth incubated for 72 hrs by MTS assay; assay type: functional, cell-based; outline: as §1
K562 = assay: Cytotoxicity against human K562 cells assessed as inhibition of cell growth incubated for 72 hrs by MTS assay; assay type: functional, cell-based; conditions: K562, 72 h; outline: as §1
[2] = Cytotoxicity against human K562-Tax cells assessed as inhibition of cell growth incubated for 72 hrs by MTS assay; assay type: functional, cell-based; outline: as §1
A549 = assay: Cytotoxicity against human A549 cells assessed as inhibition of cell growth incubated for 72 hrs by MTS assay; assay type: functional, cell-based; conditions: A549, 72 h; outline: as §1
[3] = Cytotoxicity against human BJ cells assessed as inhibition of cell growth incubated for 72 hrs by MTS assay; assay type: toxicity, cell-based; outline: as §1
[4] = Cytotoxicity against human MRC5 cells assessed as inhibition of cell growth incubated for 72 hrs by MTS assay; assay type: toxicity, cell-based; outline: as §1
[5] = Stability in human plasma assessed as compound remaining at 2 uM incubated for 15 mins by RF-MS analysis; assay type: ADME, cell-free; conditions: read-out: Stability
Outline: (§2)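 Human plasma stability, plasma protein binding and liver microsome stability, each run in triplicate. Error deviations below 10 %.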

[6] = Stability in human plasma assessed as compound remaining at 2 uM incubated for 30 mins by RF-MS analysis; assay type: ADME, cell-free; conditions: read-out: Stability; outline: as §2
[7] = Stability in human plasma assessed as compound remaining at 2 uM incubated for 60 mins by RF-MS analysis; assay type: ADME, cell-free; conditions: read-out: Stability; outline: as §2
[8] = Stability in human plasma assessed as compound remaining at 2 uM incubated for 120 mins by RF-MS analysis; assay type: ADME, cell-free; conditions: read-out: Stability; outline: as §2
[9] = Metabolic stability in human liver microsomes assessed as parent compound remaining at 2 uM incubated for 15 mins in presence of NADPH by RF-MS analysis; assay type: ADME, Microsome; conditions: read-out: Stability; outline: as §2
[10] = Metabolic stability in human liver microsomes assessed as parent compound remaining at 2 uM incubated for 30 mins in presence of NADPH by RF-MS analysis; assay type: ADME, Microsome; conditions: read-out: Stability; outline: as §2
[11] = Metabolic stability in human liver microsomes assessed as parent compound remaining at 2 uM incubated for 60 mins in presence of NADPH by RF-MS analysis; assay type: ADME, Microsome; conditions: read-out: Stability; outline: as §2
CCRF-CEM [12] = assay: Induction of apoptosis in human CCRF-CEM cells assessed as viable cells at 1 times IC50 incubated for 24 hrs by Annexin V-FITC and PI staining based flow cytometric analysis (reference value: 97.4 %); assay type: functional
Outline: (§3)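 Washed in Ca2+-containing binding buffer, then stained 15 min at room temperature in the dark with Annexin V-FITC and propidium iodide (PI at half the kit-recommended level). Read at once by flow cytometry with a 488 nm laser, ≥10,000 cells. Debris excluded; quadrants viable, early apoptotic, late apoptotic/necrotic, necrotic. Three independent experiments.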

CCRF-CEM [13] = assay: Induction of apoptosis in human CCRF-CEM cells assessed as early apoptotic cells at 1 times IC50 incubated for 24 hrs by Annexin V-FITC and PI staining based flow cytometric analysis (reference value: 2.1 %); assay type: functional; outline: as §3
CCRF-CEM [14] = assay: Induction of apoptosis in human CCRF-CEM cells assessed as late apoptotic cells at 1 times IC50 incubated for 24 hrs by Annexin V-FITC and PI staining based flow cytometric analysis (reference value: 0.4 %); assay type: functional; outline: as §3
CCRF-CEM [15] = assay: Induction of apoptosis in human CCRF-CEM cells assessed as early apoptotic cells at 5 times IC50 incubated for 24 hrs by Annexin V-FITC and PI staining based flow cytometric analysis (reference value: 2.1 %); assay type: functional; outline: as §3
CCRF-CEM [16] = assay: Induction of apoptosis in human CCRF-CEM cells assessed as necrotic cells at 5 times IC50 incubated for 24 hrs by Annexin V-FITC and PI staining based flow cytometric analysis (reference value: 0.4 %); assay type: functional; outline: as §3
Mitochondrial membrane = assay: Induction of mitochondrial membrane potential depolarization in human CCRF-CEM cells assessed as fold increase in fluorescence intensity incubated for 24 hrs by JC-1 staining based flow cytometry; assay type: cell membranes
CCRF-CEM [17] = assay: Induction of cell cycle arrest in human CCRF-CEM cells assessed as increase in accumulation of G0/G1 phase at 1 times IC50 incubated for 24 hrs by RNase/PI staining based flow cytometry; assay type: functional
Outline: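 Propidium iodide staining and flow cytometry with a 488 nm laser, ≥10,000 intact cells. Phase proportions compared with untreated cells; SEM of three independent experiments.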

CCRF-CEM [18] = assay: Inhibition of RNA synthesis in human CCRF-CEM cells at 1 times IC50 incubated for 24 hrs by BrU incorporation based flow cytometry; assay type: functional
Outline: (§4)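 Fixed in 1 % paraformaldehyde/0.05 % NP-40 (15 min at room temperature, then 4 °C overnight). Stained with cross-reacting anti-BrdU plus FITC secondary (45 min each), then PI/RNase A. Flow cytometry; % BrU-positive cells.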

CCRF-CEM [19] = assay: Inhibition of RNA synthesis in human CCRF-CEM cells at 5 times IC50 incubated for 24 hrs by BrU incorporation based flow cytometry; assay type: functional; outline: as §4
CCRF-CEM [20] = assay: Induction of cell cycle arrest in human CCRF-CEM cells assessed as downregulation of AKT phosphorylation at 1 times IC50 incubated for 24 hrs by Western blotting analysis; assay type: functional, cell-based
Outline: (§5)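 30 µg protein per lane on SDS-PAGE, transferred to nitrocellulose, blocked in 5 % BSA/TBS-Tween. Primary antibodies overnight at 4 °C (Akt, P-Akt Ser473, STAT-3, caspase-3, PARP, cyclin D, cyclin A, Bcl-xL, Bak, Bid, Bim), then HRP secondary and ECL detection. GAPDH as loading control.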

CCRF-CEM [21] = assay: Induction of cell cycle arrest in human CCRF-CEM cells assessed as downregulation of total AKT expression at 5 times IC50 incubated for 24 hrs by Western blotting analysis; assay type: functional, cell-based; outline: as §5
CCRF-CEM [22] = assay: Induction of cell cycle arrest in human CCRF-CEM cells assessed as downregulation of total STAT3 expression at 5 times IC50 incubated for 24 hrs by Western blotting analysis; assay type: functional, cell-based; outline: as §5
CCRF-CEM [23] = assay: Induction of cell cycle arrest in human CCRF-CEM cells assessed as downregulation of Cyclin D expression at 5 times IC50 incubated for 24 hrs by Western blotting analysis; assay type: functional, cell-based; outline: as §5
CCRF-CEM [24] = assay: Induction of apoptosis in human CCRF-CEM cells assessed as downregulation of caspase-3 expression at 5 times IC50 incubated for 24 hrs by Western blotting analysis; assay type: functional, cell-based; outline: as §5
CCRF-CEM [25] = assay: Induction of apoptosis in human CCRF-CEM cells assessed as upregulation of BID expression at 1 to 5 times IC50 incubated for 24 hrs by Western blotting analysis; assay type: functional, cell-based; outline: as §5
CCRF-CEM [26] = assay: Induction of apoptosis in human CCRF-CEM cells assessed as downregulation of BCL-XL expression at 5 times IC50 incubated for 24 hrs by Western blotting analysis; assay type: functional, cell-based; outline: as §5

Molecule `CC(=O)O[C@H]1CC[C@]2(C)[C@H]3CC[C@@H]4[C@H]5[C@H](c6cc7c(c(-c8ccccc8)c6)C(=O)N(c6cc[nH]n6)C7=O)CC[C@]5(C(=O)O)CC[C@@]4(C)[C@]3(C)CC[C@H]2C1(C)C` has an IC50 (CCRF-CEM [1]) of 5.13 µM, an IC50 (CEM-DNR) of 11.5 µM and an IC50 (HCT-116) of 9.54 µM. The IC50 (HCT 116 TP53(-/-)) was 13.7 µM, the IC50 (K562) was 14.5 µM and the IC50 [2] was 13.3 µM. For the same molecule, the IC50 (A549) was 18.9 µM, the IC50 at 72 h [3] was 31.8 µM and the IC50 at 72 h [4] was 22.6 µM. For the same molecule, the remaining at 0.25 h, 2 µM [5] was 97%, the remaining at 0.5 h, 2 µM [6] was 91% and the remaining at 1 h, 2 µM [7] was 92%. For the same molecule, the remaining at 2 h, 2 µM [8] was 86%, the remaining at 0.25 h, 2 µM [9] was 99% and the remaining at 0.5 h, 2 µM [10] was 99%. For the same molecule, the remaining at 1 h, 2 µM [11] was 81%, the Activity (CCRF-CEM [12]) was 92.8% and the Activity (CCRF-CEM [13]) was 4.8%. For the same molecule, the Activity (CCRF-CEM [14]) was 2.4%, the Activity (CCRF-CEM [15]) was 7.9% and the Activity (CCRF-CEM [16]) was 0.1%. The Activity (Mitochondrial membrane) was “Dose-dependent-effect”, the Activity (CCRF-CEM [17]) was “Active; Slight Increased Activity Observed” and the “inhibition (INH)” value (CCRF-CEM [18]) was 23.8%. The “inhibition (INH)” value (CCRF-CEM [19]) was 47.4%, the Activity (CCRF-CEM [20]) was “Active” and the Activity (CCRF-CEM [21]) was “Active; Slight Activity Observed”. The Activity (CCRF-CEM [22]) was “Active”, the Activity (CCRF-CEM [23]) was “Active” and the Activity (CCRF-CEM [24]) was “Active”. For the same molecule, the Activity (CCRF-CEM [25]) was “Active” and the Activity (CCRF-CEM [26]) was “Active”.
